The list is not random: actives were taken first. Their share in the collection is about 2.4%.
LMPTP block – LMPTP phosphatase inhibitors, primary screen, biochemical, fluorescence intensity, uHTS; Low molecular weight phosphotyrosine protein phosphatase (Homo sapiens), P24666; recombinant LMPTP-A, OMFP fluorogenic substrate; inhibition, % at 20 µM; 360,000 tested, 0.22% active;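 active means compounds that cut the enzyme signal by at least half of the control window in the single-dose screen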;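 further: plate controls were DMSO wells with enzyme plus substrate for no effect and substrate without enzyme for full effect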
Target sequence (P24666 whole entry, looked up): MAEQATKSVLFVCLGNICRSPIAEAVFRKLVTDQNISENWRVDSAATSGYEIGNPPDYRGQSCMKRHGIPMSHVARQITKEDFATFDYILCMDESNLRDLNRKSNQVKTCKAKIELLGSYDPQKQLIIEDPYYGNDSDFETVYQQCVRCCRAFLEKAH
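test system = LMPTP-A | amount = 0.625 nM LMPTP-A final | reagent = fluorogenic phosphatase substrate OMFP at 400 µM final | incubation = 50 min at room temperature | benchmarks = no-enzyme low control, uninhibited high control | medium = Bis-Tris pH 6.0, DTT, detergent | signal = fluorescence intensity of OMFP turnover product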
NadD inh – inhibitors of S. aureus NadD, primary screen, biochemical, colorimetric, uHTS; Nicotinate-nucleotide adenylyltransferase NadD (Staphylococcus aureus N315); purified NadD enzyme, colorimetric absorbance read-out; inhibition, % at 20 µM; 360,000 tested, 0.78% active; in the data active means inhibition above about 26%
Scp1 inh – Scp-1 phosphatase inhibitors, primary screen, biochemical, colorimetric, uHTS; Carboxy-terminal domain RNA polymerase II polypeptide A small phosphatase 1 (Homo …; inhibition, % at 20 µM; Recombinant Scp1, phosphopeptide, malachite green phosphate absorbance; 340,000 tested, 0.88% active;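 active means inhibition above about 50% at 20 µM, limit read from the data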;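 further: plate controls were DMSO wells with enzyme for no effect and wells lacking enzyme for full effect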
Target sequence (Q9GZU7 76-261 limits assumed): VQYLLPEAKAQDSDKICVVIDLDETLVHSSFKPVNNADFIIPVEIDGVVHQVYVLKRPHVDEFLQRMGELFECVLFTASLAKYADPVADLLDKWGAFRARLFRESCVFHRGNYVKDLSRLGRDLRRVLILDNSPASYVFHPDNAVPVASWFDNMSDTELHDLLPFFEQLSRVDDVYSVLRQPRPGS
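System: SCP-1 catalytic domain; Reagent: Phospho 17-mer peptide substrate; Doses: one concentration, 20 µM, with 1.0% DMSO; Incubation: 45 min room-temperature reaction, 5 min colour, 30 min stabiliser; Signal: Phosphate-binding colour reagent, absorbance read at 630 nm.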
DNMT1 inh – human DNMT1 methyltransferase inhibitors, primary screen, biochemical, molecular beacon, fluorescence, HinP1I cleavage, uHTS | 360,000 tested, 0.83% active | DNA (cytosine-5)-methyltransferase 1 (Homo sapiens), P26358 | inhibition (reported as % activation of signal), % at 10 µM; in the data active means inhibition above about 50%
SUMO1-SIM PPI – modulators of SUMO1 protein-protein interactions, primary screen, biochemical, uHTS. Small ubiquitin-related modifier 1 (Homo sapiens), P63165. 360,000 tested, 0.33% active. inhibition, % at 20 µM. SUMO1 binding to a labelled peptide, TR-FRET, 1 h; in the data active means inhibition above about 37%
Target sequence (P63165 whole entry, looked up): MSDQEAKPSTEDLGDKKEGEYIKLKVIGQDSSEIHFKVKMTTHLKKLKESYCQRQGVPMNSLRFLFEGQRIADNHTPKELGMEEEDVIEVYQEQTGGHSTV
STEP inh – STEP phosphatase inhibitors, primary screen, biochemical, fluorescence intensity, uHTS | Tyrosine-protein phosphatase non-receptor type 5 (Homo sapiens), P54829 | recombinant STEP, OMFP fluorogenic substrate | inhibition, % at 20 µM | 360,000 tested, 0.25% active | AID 588621, 2011;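 active means inhibition at 20 µM, scaled per plate between control wells, above about 37%, limit read from the data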;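 further: 0% = DMSO with enzyme and substrate and 100% = substrate only without enzyme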
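Assay system: isolated STEP enzyme. Buffer or medium: pH 6.0 Bis-Tris with DTT and Tween 20. Also added: fluorogenic phosphatase substrate OMFP at 25 µM final. Dosing: 20 µM, 1% DMSO. Timing: 20 min reaction, room temperature, in the dark. Measured by: fluorescence intensity, excitation 480 nm, emission 540 nm. Evaluation: normalized % inhibition.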
Beacon interf DR – spectral interference with molecular beacon fluorescence, dose response, artefact control for DNMT1 inhibitor project, biochemical, fluorescent molecular beacon | shares compounds with DNMT1 inh | spectral interference counter-screen | IC50, µM | 200 tested, under 10 active | AID 602382, 2012; call rule not given here
DNMT1 inh conf – DNMT1 methyltransferase inhibitor retest, confirmation, biochemical, molecular beacon, fluorescence, single concentration; inhibition, % at 10 µM; shares compounds with DNMT1 inh; 2,300 tested, 8% active; DNMT1 molecular beacon HinP1I cleavage;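 active means average inhibition of at least 30% in the single-concentration confirmation test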
DNMT1 interf – beacon fluorescence artifact counter-screen; 2,300 tested, 1% active; activation (fluorescence interference), % at 10 µM; DNMT1 molecular beacon spectral interference counterscreen, fluorescence 485/520; shares compounds with DNMT1 inh;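 active means activation of at least 30% at 10 µM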;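 further: DNMT1 catalytic domain with a HinP1I cleavage step and a FAM/dabcyl DNA beacon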
* hit, by the source's call; / = no result shown.

SMILES	LMPTP block	NadD inh	Scp1 inh	DNMT1 inh	SUMO1-SIM PPI	STEP inh	DNMT1 inh conf	DNMT1 interf	others
Nc1nnnn1/N=C/c1cc(Cl)cc(Cl)c1OCc1ccc(Cl)cc1Cl	1	5	4	59*	1	-1	2	2
Nc1nnc(SCC(=O)Nc2cccc(S(N)(=O)=O)c2)s1	0	-2	5	92*	-2	2	3	4
CCCCCCn1c(=O)[nH]c2nc3cc(N)c(C)cc3nc2c1=O	-11	17	-3	63*	-24	-199	74*	118*
CC(C)(C)OC(=O)NCc1ccc(NC(=O)c2nc[nH]c2C(=O)NCCCCNC(=O)c2[nH]cnc2C(=O)Nc2ccc(CNC(=O)OC(C)(C)C)cc2)cc1	-3	24	-4	61*	24	-6	0	1
Cc1ccc(-c2csc(/C=C3/SC(C)C(=O)N3CC(=O)Nc3ccccc3F)n2)cc1 (stereo unspecified)	2	22	-1	6	-3	1	/	/
CCc1ccc(-c2csc(NC(=O)c3cccnc3)n2)cc1	0	-5	-7	-3	1	3	/	/
COc1cc(/C=C/C=C2/CC/C(=C/C=C/c3ccc(O)c(OC)c3)C2=O)ccc1O	13	70*	39	90*	11	-8	27	0	Beacon interf DR=>99
COC(=O)c1ccccc1S(=O)(=O)NNC(=O)c1nn(C)c(=O)c2ccccc12	-1	1	-4	53*	12	-1	5	6
COc1cc(CNCC(C)C)cc(Br)c1OCC(=O)Nc1ccccc1	0	-1	-2	87*	0	1	3	4
O=C(CSc1nnc(-c2ccco2)o1)c1ccc[nH]1	53*	16	40	55*	18	1	6	3
CC[C@@H](NC(=O)Cn1cc(C)c(=O)[nH]c1=O)c1ccccc1	-1	1	1	0	0	-2	/	/
Cc1nn(-c2cccc(Cl)c2)c2nc(-c3ccco3)cc(C(=O)O)c12	0	5	14	71*	40*	-1	3	2
Nc1c(C(=O)NCc2ccc3c(c2)OCO3)c2nc3ccccc3nc2n1CCCN1CCOCC1	-2	-7	-4	62*	47*	15	10	10
N#Cc1ccccc1S(=O)(=O)N1CCN(C(=O)C2CC(=O)N(c3ccc4c(c3)OCCO4)C2)CC1 (stereo unspecified)	0	-5	4	2	1	5	/	/
O=C(CSCc1cccc(Cl)c1)Nc1ccccc1-c1ccccc1	3	2	-10	1	1	-2	/	/
COc1cccc(N2CCN(S(=O)(=O)c3ccc(-n4cnnn4)cc3)CC2)c1	-4	5	-3	7	1	0	/	/
O=C(Cn1nnc(-c2ccc([N+](=O)[O-])cc2)n1)NNC(=O)c1ccccc1	20	5	33	-3	1	18	/	/
Cc1ccc(NC(=O)c2nc[nH]c2C(=O)NCCCNC(=O)c2[nH]cnc2C(=O)Nc2ccc(C)cc2)cc1	0	10	-2	59*	2	-2	8	0
COc1ccc(Br)cc1S(=O)(=O)N1CCCc2ccccc21	4	5	-18	1	-2	2	/	/
O=C(O)CSc1cc(C(=O)c2cc(F)ccc2O)cn2c(=O)c3c(-c4ccccc4)csc3nc12	14	19	-11	-1	18	6	/	/
COc1ccc(/C=N/NC(=O)CCN2CCN(c3ccccc3)CC2)c(OC)c1OC	0	-1	-7	-1	-2	3	/	/
COc1cccc(C(=O)NN2CC(O)=C(c3nc(C)cs3)C2=N)c1	1	-3	-2	2	4	-2	/	/
O=C(O)Cc1c[nH]c2cccc(O)c12	4	1	31	74*	-2	3	36*	-2	Beacon interf DR=>99
COc1cccc2cc(C(=O)Nc3cc(Cl)ccc3N3CCOCC3)c(=O)oc12	1	-2	-6	55*	2	3	3	5
Cc1ccnc(NS(=O)(=O)c2ccc(N3C(=O)c4ccccc4C3=O)cc2)n1	-1	1	-3	0	-18	0	/	/
SMILES	LMPTP block	NadD inh	Scp1 inh	DNMT1 inh	SUMO1-SIM PPI	STEP inh	DNMT1 inh conf	DNMT1 interf	others
O=C(O)c1ccc(NS(=O)(=O)c2ccc3c(c2)C2C=CCC2C(c2ccccc2F)N3)cc1 (stereo unspecified)	3	21	-4	62*	35	-2	29	1	Beacon interf DR=>99
CN(c1ccccc1)c1ccc(/C=C(\CCC(=O)O)c2nc3ccccc3s2)cc1[N+](=O)[O-]	3	20	8	74*	10	1	27	-4	Beacon interf DR=>99
O=S(=O)(c1ccc(Br)cc1Cl)N1CCN(CCO)CC1	0	-5	-2	1	-1	1	/	/
Cc1nnc(NC(=O)c2cc(-c3ccco3)nc3ccccc23)s1	27	15	/	96*	25	21	18	1
O=C(CSc1nnc(SCc2ccccc2)s1)N/N=C/C=C\c1ccco1	28	27	82*	88*	13	3	9	-1
C=C[C@@H]1c2cc(C)ccc2N(S(=O)(=O)c2ccc(C)cc2)[C@H](c2ccccc2C(F)(F)F)C1(C#N)C#N	0	12	-8	7	3	1	/	/
COC(=O)c1ccc(C(=O)N2CCCCCC2(C)C(=O)NC(C)C)cc1 (stereo unspecified)	0	4	/	3	-1	2	/	/
Cc1ccc(/C=C2\SC(N3CCN(C(c4ccccc4)c4ccccc4)CC3)=NC2=O)o1	6	59*	-6	79*	-1	3	-4	-5
COC(=O)c1ccc(-n2c(C)cc(-c3csc(NC(=O)c4ccc(S(=O)(=O)N(C)C)cc4)n3)c2C)cc1	0	11	-24	-29	7	-1	/	/
CCN(CC)CCOc1ccc(Br)cc1	-1	-3	2	14	-4	3	/	/
